≈ marks a conversion by molar mass, not a printed value. Calls of active or inactive are those of the source. No cut-off for these calls is given here.
What was measured:
Bacillus subtilis = experiment: Antibacterial activity against Bacillus subtilis ATCC 9372 after 24 hrs by broth microdilution method; format: functional; conditions: ATCC 9372, 24 h
Procedure, shortened: (§1)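 Broth microdilution run to the standard NCCLS-recommended procedure, applied to all newly synthesized compounds, with a panel that included four Gram-positive strains.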

Staphylococcus aureus [1] = experiment: Antibacterial activity against methicillin-resistant Staphylococcus aureus ATCC 43300 after 24 hrs by broth microdilution method; format: functional; conditions: ATCC 43300, 24 h
Escherichia coli = experiment: Antibacterial activity against Escherichia coli ATCC 25922 after 24 hrs by broth microdilution method; format: functional; conditions: ATCC 25922, 24 h; procedure, shortened: as §1
Klebsiella pneumoniae = experiment: Antibacterial activity against Klebsiella pneumoniae ATCC 700603 after 24 hrs by broth microdilution method; format: functional; conditions: Klebsiella pneumoniae, 700603, 24 h; procedure, shortened: as §1
Staphylococcus aureus [2] = experiment: Antibacterial activity against penicillin-resistant Staphylococcus aureus after 24 hrs by broth microdilution method; format: functional
Staphylococcus aureus [3] = experiment: Antibacterial activity against Staphylococcus aureus ATCC 25923 after 24 hrs by broth microdilution method; format: functional; conditions: ATCC 25923, 24 h; procedure, shortened: as §1
[4] = biological target: T1, Cell division protein FtsZ (Staphylococcus aureus) (UniProt P0A031); experiment: Inhibition of FtsZ in Staphylococcus aureus assessed as ballooning
T1 sequence (whole entry): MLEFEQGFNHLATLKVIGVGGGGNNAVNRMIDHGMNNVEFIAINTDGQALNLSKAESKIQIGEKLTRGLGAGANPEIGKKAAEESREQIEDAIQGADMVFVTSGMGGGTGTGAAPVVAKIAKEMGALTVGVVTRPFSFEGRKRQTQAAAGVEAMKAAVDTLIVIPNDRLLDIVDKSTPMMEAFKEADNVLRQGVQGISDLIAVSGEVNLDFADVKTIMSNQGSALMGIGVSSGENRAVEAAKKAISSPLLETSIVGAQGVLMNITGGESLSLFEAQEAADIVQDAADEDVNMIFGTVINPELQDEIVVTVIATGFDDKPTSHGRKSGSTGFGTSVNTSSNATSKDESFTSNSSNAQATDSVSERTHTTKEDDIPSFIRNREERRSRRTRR

[5] = biological target: T2, Cell division protein FtsZ (Bacillus subtilis) (UniProt A5Z1V5); experiment: Inhibition of FtsZ in Bacillus subtilis ATCC 9372 assessed as filamentation
T2 sequence (whole entry): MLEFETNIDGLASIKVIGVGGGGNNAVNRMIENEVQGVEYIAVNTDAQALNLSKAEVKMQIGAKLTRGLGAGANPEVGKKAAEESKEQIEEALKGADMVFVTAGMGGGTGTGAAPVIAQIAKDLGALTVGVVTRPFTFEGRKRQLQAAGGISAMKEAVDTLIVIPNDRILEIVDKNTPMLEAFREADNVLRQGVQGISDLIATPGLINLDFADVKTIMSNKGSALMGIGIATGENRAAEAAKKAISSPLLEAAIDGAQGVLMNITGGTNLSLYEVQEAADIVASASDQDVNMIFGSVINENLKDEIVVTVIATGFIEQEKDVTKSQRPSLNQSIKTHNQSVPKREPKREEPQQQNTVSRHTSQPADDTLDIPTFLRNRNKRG

[6] = biological target: T2, Cell division protein FtsZ (Bacillus subtilis); experiment: Inhibition of FtsZ in Bacillus subtilis ATCC 9372 assessed as filamentation at 1 ug/ml

| SMILES | MIC (Bacillus subtilis) [µg/mL] | MIC (Staphylococcus aureus [1]) [µg/mL] | MIC (Escherichia coli) [µg/mL] | MIC (Klebsiella pneumoniae) [µg/mL] | MIC (Staphylococcus aureus [2]) [µg/mL] | MIC (Staphylococcus aureus [3]) [µg/mL] | inhibition [4] | inhibition [5] | inhibition [6] |
| --- | --- | --- | --- | --- | --- | --- | --- | --- | --- |
| Fc1ccc(OCc2nc(-c3ccc(Cl)cc3)c(Br)o2)c(F)c1-c1c[nH]nn1 | > 64 | > 64 | > 64 | > 64 | > 64 | > 64 |  |  |  |
| NC(=O)c1c(F)ccc(OCC2COc3ccc(Cl)cc3O2)c1F (stereo not given) |  | 0.5 (≈ 1.41 µM) |  |  |  |  |  |  |  |
| Clc1cccc(COc2cccc(Cn3cnnn3)c2)c1 | > 64 | > 64 | > 64 | > 64 | > 64 | > 64 |  |  |  |
| CCCCC(CC)COc1ccccc1-c1c[nH]nn1 (stereo not given) | 8 (≈ 29.3 µM) | 8 (≈ 29.3 µM) | > 64 | 8 (≈ 29.3 µM) | 8 (≈ 29.3 µM) | 8 (≈ 29.3 µM) | Active | inactive |  |
| CCCCC(CC)COc1cccc(-c2c[nH]nn2)c1 (racemic) | 2 (≈ 7.32 µM) | 4 (≈ 14.6 µM) | > 64 | 4 (≈ 14.6 µM) | 4 (≈ 14.6 µM) | 2 (≈ 7.32 µM) | Active |  | inactive |
| O=c1[nH]nc(-c2cccc(OCc3ccccc3)c2)o1 | > 64 | > 64 | > 64 | > 64 | > 64 | > 64 |  |  |  |
| CCCCC(CC)COc1cccc(-c2cnn(C)n2)c1 (stereo not given) | > 64 | > 64 | > 64 | > 64 | > 64 | > 64 |  |  |  |
| Clc1cccc(COc2cccc(-c3c[nH]nn3)c2)c1 | 16 (≈ 56 µM) | 16 (≈ 56 µM) | > 64 | 16 (≈ 56 µM) | 32 (≈ 112 µM) | 16 (≈ 56 µM) |  |  |  |
| CCCCC(CC)COc1cccc(C(N)=O)c1 (racemic) | 16 (≈ 64.2 µM) | 16 (≈ 64.2 µM) | > 64 | 8 (≈ 32.1 µM) | 16 (≈ 64.2 µM) | 16 (≈ 64.2 µM) |  |  |  |
| CCCCC(CC)COc1cccc(-c2n[nH]c(=O)o2)c1 (racemic) | 4 (≈ 13.8 µM) | 8 (≈ 27.6 µM) | > 64 | 4 (≈ 13.8 µM) | 8 (≈ 27.6 µM) | 4 (≈ 13.8 µM) | Active | inactive |  |
| CCCCC(CC)COc1cccc(Cn2cncn2)c1 (racemic) | 16 (≈ 55.7 µM) | 32 (≈ 111 µM) | > 64 | 16 (≈ 55.7 µM) | 32 (≈ 111 µM) | 16 (≈ 55.7 µM) | Active | inactive |  |
| Clc1ccc(COc2cccc(-c3c[nH]nn3)c2)cc1 | > 64 | > 64 | > 64 | > 64 | > 64 | > 64 |  |  |  |
| CCCCCCCCOc1cccc(-c2c[nH]nn2)c1 | 2 (≈ 7.32 µM) | 4 (≈ 14.6 µM) | > 64 | 4 (≈ 14.6 µM) | 4 (≈ 14.6 µM) | 4 (≈ 14.6 µM) | Active | inactive |  |
| Cc1cccc(COc2ccc(F)c(-c3c[nH]nn3)c2F)c1 | 32 (≈ 106 µM) | 16 (≈ 53.1 µM) | > 64 | 64 (≈ 212 µM) | 32 (≈ 106 µM) | 32 (≈ 106 µM) |  |  |  |
| Cc1ccc(COc2ccc(F)c(-c3c[nH]nn3)c2F)cc1 | 32 (≈ 106 µM) | 16 (≈ 53.1 µM) | > 64 | > 64 | 32 (≈ 106 µM) | 32 (≈ 106 µM) |  |  |  |
| CCCCC(CC)COc1cccc(-c2ncno2)c1 (racemic) | > 64 | > 64 | > 64 | > 64 | > 64 | > 64 |  |  |  |
| O=[N+]([O-])c1ccc(COc2cccc(Cn3cncn3)c2)cc1 | > 64 | > 64 | > 64 | > 64 | > 64 | > 64 |  |  |  |
| Clc1ccc(COc2cccc(Cn3cncn3)c2)cc1 | > 64 | > 64 | > 64 | 64 (≈ 214 µM) | > 64 | > 64 |  |  |  |
| NC(=O)c1c(F)ccc(OCc2nc3cc(Cl)cnc3s2)c1F | 0.25 (≈ 0.703 µM) | 1 (≈ 2.81 µM) | > 64 | 0.25 (≈ 0.703 µM) | 0.5 (≈ 1.41 µM) | 0.5 (≈ 1.41 µM) |  |  |  |
| Fc1ccc(OCc2nc3cc(Cl)cnc3s2)c(F)c1-c1c[nH]nn1 | > 64 | > 64 | > 64 | > 64 | > 64 | > 64 |  |  |  |

Reference: ChEMBL document CHEMBL4184277, “Substitution of terminal amide with 1H-1,2,3-triazole: Identification of unexpected class of potent antibacterial agents” (2018)
